Measured values: ChEMBL document CHEMBL1123418, “N-imidazolylchroman-4-ones, N-imidazolyl-1-tetralones, and their alcohols as hypolipemic agents raising high-density lipoproteins” (1986)

What was measured:
Rattus norvegicus [1] = assay: Percent change in high density lipoproteins cholesterol concentration in serum from hypercholesterolemic rats at dose 50 mg/kg (po); format: functional
How it was run: (§1)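 Rats were fed 1.5% cholesterol/0.5% cholic acid diet for 7 days, with compounds given by gavage over the last 4 days as a 0.5% Methocel suspension (0.5 mL/100 g). Rats were fasted overnight, killed on day 8 and bled under light CO₂ anesthesia. HDL was isolated by heparin-MnCl₂ precipitation (8000 rpm, 15 min, 4 °C). Total and HDL cholesterol were measured enzymatically-colorimetrically; % change vs control.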

Rattus norvegicus [2] = assay: Percent increase in liver weight in rats when administered perorally; format: functional
Rattus norvegicus [3] = assay: Percent change in total cholesterol concentration in serum from hypercholesterolemic rats at dose 50 mg/kg (po); format: functional
Rattus norvegicus [4] = assay: Percent change in high density lipoproteins cholesterol concentration in serum from hypercholesterolemic rats at dose 25 mg/kg (po); format: functional; how it was run: as §1
Rattus norvegicus [5] = assay: Percent change in total cholesterol concentration in serum from hypercholesterolemic rats at dose 25 mg/kg (po); format: functional; how it was run: as §1
Rattus norvegicus [6] = assay: Percent change in total cholesterol concentration in serum from hypercholesterolemic rats at dose 45 mg/kg (po); format: functional
Rattus norvegicus [7] = assay: Percent change in high density lipoproteins cholesterol concentration in serum from hypercholesterolemic rats at dose 45 mg/kg (po); format: functional; how it was run: as §1
Rattus norvegicus [8] = assay: Percent change in high density lipoproteins cholesterol concentration in serum from hypercholesterolemic rats at dose 35 mg/kg (po); format: functional; how it was run: as §1
Rattus norvegicus [9] = assay: Percent change in total cholesterol concentration in serum from hypercholesterolemic rats at dose 35 mg/kg (po); format: functional
Rattus norvegicus [10] = assay: Percent increase in liver weight in rats when a 50 mg/Kg dose was administered; format: functional
Rattus norvegicus [11] = organism: Rattus norvegicus; assay: Compound was tested in vitro for inhibition of Cholesterol biosynthesis in rat liver slices, % inhibition of [14C]acetate incorporation in neutral lipids at 2 e10-4 concentration; format: functional
How it was run: (§2)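 Liver slices (250 mg) from fed male rats were incubated in Krebs-Ringer bicarbonate, pH 7.4, with 4 mM [2-¹⁴C]acetate under 95% O₂-5% CO₂. Compounds were tested at a final 2 × 10⁻⁴ M, or 5 × 10⁻⁵ M for one compound. ¹⁴C incorporation into cholesterol and into petroleum-ether-soluble nonsaponifiable neutral lipids gave % inhibition; mean of four determinations.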

Rattus norvegicus [12] = assay: Compound was tested for Enzyme induction effect in male rats treated for 5 days at dose 50 mg/kg concentration of cytochrome […]( mmol/mg) of protein; format: functional
How it was run: (§3)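 Male OFA-ICO SD rats were dosed orally for 5 days, with test compounds at 50 mg/kg/day and sodium phenobarbital at 75 mg/kg/day. Liver was homogenized in 1.15% KCl-0.01 M phosphate, pH 7.5. Microsomes were spun from the 9000g supernatant at 105000g and assayed for protein, cytochrome P-450, aniline p-hydroxylation (µmol p-aminophenol/20 min) and aminopyrine N-demethylation (µmol HCHO/5 min). Liver/body weight was also recorded. Mean ± SEM of four rats; Dunnett's test.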

Rattus norvegicus [13] = assay: Compound was tested for Enzyme induction effect in male rats treated for 5 days at dose 50 mg/kg concentration of microsomal proteins (mg/g) of liver; format: functional, organism-based; design: dose 50 mg/kg; how it was run: as §3
Rattus norvegicus [14] = assay: Compound was tested for Enzyme induction effect in male rats treated for 5 days at dose 50 mg/kg aniline p-hydroxylase activity(per g) of liver; format: functional; how it was run: as §3
Rattus norvegicus [15] = assay: Percent change in low density lipoproteins cholesterol concentration in serum from normocholesterolemic rats at dose 50 mg/kg (po)
Rattus norvegicus [16] = assay: Compound was tested for Hepatic peroxisomal proliferation effect in male rats treated for 7 days at dose 50 mg/kg catalase activity (per mg) of protein; format: functional
How it was run: (§4)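 Male OFA-ICO SD rats received oral doses of 50 mg/kg/day for 1 week. Liver was homogenized in 0.25 M sucrose-0.01 M phosphate-0.1% ethanol, pH 7, then diluted in incubation buffer with 0.1% Triton X-100 and centrifuged. Supernatants were assayed for catalase (K, sec⁻¹), carnitine acetyltransferase (nmol CoASH/min) and cyanide-insensitive palmitoyl-CoA oxidation (nmol NAD⁺ reduced/min). Mean ± SEM of three rats; Dunnett's test.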

Rattus norvegicus [17] = assay: Compound was tested for Enzyme induction effect in male rats treated for 5 days at dose 50 mg/kg aminopyrine N-demethylase activity (per g) of liver; format: functional; how it was run: as §3
[18] = Compound was tested for Hepatic peroxisomal proliferation effect in male rats treated for 7 days at dose 50 mg/kg ratio of % liver weight to % body weight; format: functional
Rattus norvegicus [19] = organism: Rattus norvegicus; assay: Compound was tested in vitro for inhibition of Cholesterol biosynthesis in rat liver slices, % inhibition of [14C]-acetate incorporation in cholesterol at 2 e10-4 concentration; format: functional; how it was run: as §2
[20] = Compound was tested for Enzyme induction effect in male rats treated for 5 days at dose 50 mg/kg; ratio of % liver weight to % body weight; format: functional; how it was run: as §3
Rattus norvegicus [21] = assay: Compound was tested for Hepatic peroxisomal proliferation effect in male rats treated for 7 days at dose 50 mg/kg carnitine acetyl transferase activity(per mg) of protein; format: functional; how it was run: as §4
[22] = Percent change in high density lipoprotein cholesterol
Rattus norvegicus [23] = assay: Percent change in triglyceride concentration in serum from normocholesterolemic rats at dose 50 mg/kg (po)
Rattus norvegicus [24] = assay: Compound was tested for Hepatic peroxisomal proliferation effect in male rats treated for 7 days at dose 50 mg/kg palmitoyl-CoA oxidation activity(per mg) of protein; format: functional; how it was run: as §4
Rattus norvegicus [25] = assay: Compound was tested for Hepatic peroxisomal proliferation effect in male rats treated for 7 days at dose 50 mg/kg concentration of hepatic proteins(mg/g) in liver; format: functional, organism-based; design: dose 50 mg/kg

Compound	Change (Rattus norvegicus [1]) [%]	Change (Rattus norvegicus [2]) [%]	Change (Rattus norvegicus [3]) [%]	other results
CC(C)(C)c1cc(Br)c2c(c1)C(=O)C(n1ccnc1)CO2 (stereo not given)	57	15	-12	–
O=C1c2ccsc2CCC1n1ccnc1 (stereo not given)	2	–	17	–
COc1cc(Br)c2c(c1)C(=O)C(n1ccnc1)CO2 (stereo not given)	64	6	14	–
CCCc1cc2c(cc1O)OC(C)C(n1ccnc1)C2=O (stereo not given)	–	8	–	Change (Rattus norvegicus [4]): 28%; Change (Rattus norvegicus [5]): -15%
COc1ccc2c(c1)C(=O)C(n1ccnc1)CC2 (stereo not given)	52	10	-40	–
O=C1c2ccccc2CCC1n1cccn1 (stereo not given)	-3	9	52	–
Cc1cc(Br)c2c(c1)C(=O)C(n1ccnc1)CO2 (stereo not given)	21	7	–	Change (Rattus norvegicus [6]): -15%
CCCC1Oc2ccccc2C(=O)C1n1ccnc1 (stereo not given)	–	20	–	Change (Rattus norvegicus [6]): -4%; Change (Rattus norvegicus [7]): 53%
O=C1c2cc(O)ccc2OCC1n1ccnc1 (stereo not given)	-4	3	9	–
CC(C)(C)c1cc2c(cc1O)OCC(n1ccnc1)C2=O (stereo not given)	97	11	-55	–
O=C1c2ccccc2OCC1n1ccnc1 (stereo not given)	4	16	34	–
O=C1c2cc(Br)cc(Br)c2OCC1n1ccnc1 (stereo not given)	171	29	-68	–
O=C1c2ccccc2CCC1n1ccnc1 (stereo not given)	94	13	-34	–
COC1c2cc(Cl)ccc2OCC1n1ccnc1 (racemic)	-7	15	8	–
Clc1ccc2c(c1)C=C(n1ccnc1)CO2	25	2	-10	–
O=C1c2ccccc2OC(c2ccccc2)C1n1ccnc1 (stereo not given)	-3	5	27	–
Cc1ccc2c(c1)C(=O)C(n1ccnc1)CO2 (stereo not given)	32	–	7	–
CCCc1cc2c(cc1OC)OC(C)C(n1ccnc1)C2=O (stereo not given)	–	24	–	Change (Rattus norvegicus [8]): 152%; Change (Rattus norvegicus [9]): -57%
CC1Oc2cc(O)ccc2C(=O)C1n1ccnc1 (stereo not given)	2	3	-22	–
O=C1c2cc(Cl)ccc2OCC1n1ccnc1 (stereo not given)	–	28	–	Change (Rattus norvegicus [10]): 34%; Inhibition (Rattus norvegicus [11]): 0%; Activity (Rattus norvegicus [12]): 2.46; Concentration (Rattus norvegicus [13]): 42.5; Activity (Rattus norvegicus [14]): 0.93; Change (Rattus norvegicus [15]): -53%; Activity (Rattus norvegicus [16]): 42.1; Activity (Rattus norvegicus [17]): 2.98; Ratio [18]: 4.36%; Inhibition (Rattus norvegicus [19]): 0%; Ratio [20]: 4.4%; Activity (Rattus norvegicus [21]): 2.9; Percent change in HDL cholesterol [22]: 153; Change (Rattus norvegicus [23]): -46%; Activity (Rattus norvegicus [24]): 4.1; Concentration (Rattus norvegicus [25]): 216
O=C(O)c1ccc2c(c1)C(=O)C(n1ccnc1)CC2 (stereo not given)	–	-3	–	Change (Rattus norvegicus [6]): -5%; Change (Rattus norvegicus [7]): -9%
Nc1ccc2c(c1)C(=O)C(n1ccnc1)CC2 (stereo not given)	–	3	–	Inhibition (Rattus norvegicus [11]): 0%; Inhibition (Rattus norvegicus [19]): 74%; Change (Rattus norvegicus [8]): 31%; Change (Rattus norvegicus [9]): -24%
